# Assay results as given in PMC6586034 (Clinical Pharmacology in Drug Development, 2018).
# Entries after “also recorded” stand apart in the source; their conditions may differ. Like-named read-outs stand apart in the source and are kept apart here.
# What was measured:
# [1] = test system: uric acid; assay: Urinary uric acid pharmacodynamics; format: in vivo, human; conditions: arithmetic mean (95%CI); for AeUR, % Change From baseline / CLUR, % Change From baseline / FEUA, % Change From baseline: day 7 of treatment vs day −1
# [2] = test system: serum urate (sUA); assay: Serum urate pharmacodynamics; format: in vivo, human; conditions: for Change in sUA at 24 hours: steady state, 24 hours postdose
# Outline: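 Healthy men were dosed orally once daily, each drug alone for 7 days, and serum was sampled predose to 24 h postdose on days 1, 7, 14 and 21. A central laboratory assayed serum urate. Baseline was the mean of all day −1 values. Maximum percentage change from baseline was taken per subject and averaged per group. A mixed-effects model used treatment as fixed effect, baseline as covariate and subject as random effect.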
# [3] = Safety/tolerability; format: in vivo, human; conditions: for Subjects with an increase from baseline in serum creatinine (sCr): none had sCr ≥1.5 × baseline; for Tolerability: multiple once-daily oral doses, alone or in combination, healthy adult males
# [4] = format: in vivo, human; conditions: febuxostat 80 mg + verinurad 2.5 mg
# [5] = human; cited from earlier work
# [6] = test system: URAT1; conditions: cited from earlier work; for URAT1 activity: metabolites of verinurad
# [7] = format: in vivo, human; conditions: for Tmax: male, human, plasma, po
# Outline: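 Healthy men (18–65 y, sUA ≥4.5 mg/dL) took oral doses once daily, about 30–35 min after a moderate-fat breakfast. […] Plasma was sampled predose to 24 h on days 7, 14 and 21. Acetonitrile precipitation with deuterated internal standard, then LC/MS/MS (LLOQ 0.100 ng/mL). Log GMRs (90% CI) for single agent vs day 14 came from a mixed-effects model.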
# [8] = test system: major CYPs; conditions: ref Ardea Biosciences, Inc., data on file; cited from earlier work
# [9] = format: in vivo, human
# Outline: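 Urine was collected as total catch over 0–6, 6–12 and 12–24 h postdose on days 7 (alone), 14 (combination) and 21, under once-daily oral dosing in healthy men. Verinurad was measured by LC/MS/MS, linear 2.00–1000 ng/mL. Ae0-24, fe0-24 and CLR0-24 were derived. Log-transformed parameters were compared as geometric mean ratios with 90% CI using a mixed-effects model (treatment fixed, subject random).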
# [10] = febuxostat 40 mg once daily alone
# [11] = febuxostat 80 mg once daily alone
# [12] = VERU 2.5 mg once daily, Day 7 of Treatment (0 to 24 Hours)
# [13] = verinurad 2.5 mg once daily alone
# [14] = verinurad 10 mg once daily alone
# [15] = verinurad 2.5 mg combined with febuxostat 80 mg vs alone
# [16] = VERU 2.5 mg + FBX 80 mg once daily oral, day 14, geometric mean
# [17] = VERU 2.5 mg + FBX 80 mg once daily oral, day 14, mean (SD)
# [18] = VERU 2.5 mg once daily oral alone, day 7 or 21, geometric mean
# [19] = VERU 2.5 mg once daily oral alone, day 7 or 21, mean (SD)
# [20] = VERU 10 mg + FBX 40 mg once daily oral, day 14, geometric mean
# [21] = VERU 10 mg + FBX 40 mg once daily oral, day 14, mean (SD)
# [22] = VERU 10 mg once daily oral alone, day 7 or 21, geometric mean
# [23] = VERU 10 mg once daily oral alone, day 7 or 21, mean (SD)
smiles,measurement,setting,value
"Cc1nc(-c2ccc(OCC(C)C)c(C#N)c2)sc1C(=O)O [febuxostat, Febuxostat, reference compound]","AeUR, % Change From baseline",[1]; FBX 40 mg once daily,−64.1%
same,"CLUR, % Change From baseline",[1]; FBX 40 mg once daily,−34.4 (−45.3 to −23.5) %
same,"FEUA, % Change From baseline",[1]; FBX 40 mg once daily,−24.5%
same,"AeUR, % Change From baseline",[1]; FBX 80 mg once daily,−72.4%
same,"CLUR, % Change From baseline",[1]; FBX 80 mg once daily,−42.0 (−50.8 to −33.2) %
same,"FEUA, % Change From baseline",[1]; FBX 80 mg once daily,−35.2%
same,Maximal reduction in serum urate,[2]; [10],49%
same,Mean maximal change from baseline in sUA at steady state,[2]; [10],−49.1%
same,Change in sUA at 24 hours,[2]; [10],−36.9%
same,Maximal reduction in serum urate,[2]; [11],57%
same,Mean maximal change from baseline in sUA at steady state,[2]; [11],−57.5%
same,Change in sUA at 24 hours,[2]; [11],−45.4%
same,Subjects with an increase from baseline in serum creatinine (sCr),[3]; febuxostat 40 mg,1 subjects
same,Subjects with an increase from baseline in serum creatinine (sCr),[3]; febuxostat 80 mg,2 subjects
same,Tolerability,[3],generally well tolerated
same,Effect on Tmax of febuxostat,[4],remained unchanged
CC(C)(Sc1ccncc1-c1ccc(C#N)c2ccccc12)C(=O)OC1OC(C(=O)O)C(O)C(O)C1O (stereo not shown) [M1],Circulating level in blood relative to verinurad,[5],equimolar to verinurad
same,URAT1 activity,[6],devoid of URAT1 activity
"CC(C)(Sc1ccncc1-c1ccc(C#N)c2ccccc12)C(=O)O [verinurad, Verinurad]",AeUR (amount of uric acid recovered in urine),[1]; [12],620 (485 to 755) mg
same,FEUA (fractional excretion of uric acid),[1]; [12],7.55 (6.83 to 8.26) %
same,"AeUR, % Change From baseline",[1]; VERU 2.5 mg once daily,−21.0%
same,"CLUR, % Change From baseline",[1]; VERU 2.5 mg once daily,10.7 (−7.92 to 29.3) %
same,"FEUA, % Change From baseline",[1]; VERU 2.5 mg once daily,17.2%
same,"AeUR, % Change From baseline",[1]; VERU 10 mg once daily,−17.0%
same,"CLUR, % Change From baseline",[1]; VERU 10 mg once daily,"65.8 (14.2, 117) %"
same,"FEUA, % Change From baseline",[1]; VERU 10 mg once daily,105%
same,Maximal reduction in serum urate,[2]; [13],38%
same,Mean maximal change from baseline in sUA at steady state,[2]; [13],−37.8%
same,Change in sUA at 24 hours,[2]; [13],−19.9%
same,Maximal reduction in serum urate,[2]; [14],56%
same,Mean maximal change from baseline in sUA at steady state,[2]; [14],−56.3%
same,Change in sUA at 24 hours,[2]; [14],−38.0%
same,Tmax,[7]; 2.5 mg,4 h
same,Tmax,[7]; 10 mg,2.75 h
same,Effect of febuxostat 40 mg on plasma exposure / PK parameters of verinurad 10 mg,"[7]; once-daily co-administration, healthy males",no effect; also recorded: unaffected; also recorded: not influenced
same,Increase in AUC0-24 of verinurad,[7]; [15],33%
same,Increase in Cmax of verinurad,[7]; [15],25%
same,Effect on Tmax of verinurad,[7]; verinurad 2.5 mg in the presence of febuxostat 80 mg,remained unchanged
same,Tolerability,[3],generally well tolerated
same,Subjects with an increase from baseline in serum creatinine (sCr),[3]; verinurad 2.5 mg,3 subjects
same,Subjects with mild headache (only AE considered possibly related to verinurad),"[3]; verinurad 10 mg-alone group, resolved without treatment",1 subject
same,Subjects with an increase from baseline in serum creatinine (sCr),[3]; verinurad 10 mg,2 subjects
same,Potency in inhibiting URAT1,[6],high potency
same,Inhibition of the major CYPs,[8],does not inhibit
same,Ae0-24 of verinurad (excreted unchanged in urine),[9]; [16],30.0 [21.6‐41.6] μg
same,CLR0-24 of verinurad,[9]; [16],14.4 mL/min
same,fe0-24 of verinurad,[9]; [16],1.20%
same,Ae0-24 of verinurad (excreted unchanged in urine),"[9]; VERU 2.5 mg + FBX 80 mg once daily oral, day 14, geometric mean, listed as VERU",30.0 µg
same,Ae0-24 of verinurad (excreted unchanged in urine),[9]; [17],32.3 (12.2) μg
same,CLR0-24 of verinurad,[9]; [17],15.4 (5.97) mL/min
same,fe0-24 of verinurad,[9]; [17],1.29 (0.490) %
same,Ae0-24 of verinurad (excreted unchanged in urine),[9]; [18],21.2 [14.8‐30.5] μg
same,CLR0-24 of verinurad,[9]; [18],13.6 mL/min
same,fe0-24 of verinurad,[9]; [18],0.849%
same,Ae0-24 of verinurad (excreted unchanged in urine),"[9]; VERU 2.5 mg once daily oral alone, day 7 or 21, geometric mean, listed as VERU",21.2 µg
same,Ae0-24 of verinurad (excreted unchanged in urine),[9]; [19],23.3 (10.1) μg
same,CLR0-24 of verinurad,[9]; [19],15.1 (7.29) mL/min
same,fe0-24 of verinurad,[9]; [19],0.932 (0.405) %
same,Ae0-24 of verinurad (excreted unchanged in urine),[9]; [20],97.6 µg
same,CLR0-24 of verinurad,[9]; [20],15.2 mL/min
same,fe0-24 of verinurad,[9]; [20],0.976%
same,Ae0-24 of verinurad (excreted unchanged in urine),[9]; [21],106 (44.2) μg
same,CLR0-24 of verinurad,[9]; [21],16.2 (5.43) mL/min
same,fe0-24 of verinurad,[9]; [21],1.06 (0.442) %
same,Ae0-24 of verinurad (excreted unchanged in urine),[9]; [22],86.8 µg
same,CLR0-24 of verinurad,[9]; [22],12.4 mL/min
same,fe0-24 of verinurad,[9]; [22],0.868%
same,Ae0-24 of verinurad (excreted unchanged in urine),[9]; [23],97.2 (49.7) μg
same,CLR0-24 of verinurad,[9]; [23],13.6 (5.04) mL/min
same,fe0-24 of verinurad,[9]; [23],0.972 (0.497) %
same,Increase in Ae0-24 of verinurad,[9]; verinurad 2.5 mg in the presence of febuxostat 80 mg vs alone,41%
CC(C)(Sc1cc[n+]([O-])cc1-c1ccc(C#N)c2ccccc12)C(=O)OC1OC(C(=O)O)C(O)C(O)C1O (stereo not shown) [M8],Circulating level in blood relative to verinurad,[5],equimolar to verinurad
same,URAT1 activity,[6],devoid of URAT1 activity
